This is an account of results in ChEMBL document CHEMBL4118103, “Synthesis and Bioactivity Investigation of the Individual Components of Cyclic Lipopeptide Antibiotics” (J Med Chem, 2018).

≈ marks a conversion by molar mass, not a printed value. Bridge positions count the residues as written; N and C are the ends. Square brackets hold non-standard residues; d marks the D form. Peptide text beside a SMILES is read from it. * marks the point of attachment. Heptanoyl(6-Me) = CC(C)CCCCC(=O)*; X1 = CC[C@H](C)CCCCC(=O)*; Dab = NCC[C@H](N)C(=O)O

Series [1] concerns Escherichia coli. Description: Antibacterial activity against Escherichia coli ATCC 25922 after 18 hrs by agar dilution method. In kind it is functional. The following applies: ATCC 25922, 18 h. In a few lines:
(§1)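 Serial two-fold agar dilution per CLSI; bacteria cultured in Mueller-Hinton broth, inoculum about 10^4 cfu/spot; final concentrations 0.03-128 µg/mL; plates incubated 35 °C for 18 h. MIC = lowest concentration preventing visible growth; representative of at least two independent experiments, a third run when the two disagreed.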

The subject of series [2] is Escherichia coli. In words: Antibacterial activity against extended-spectrum beta-lactamase producing Escherichia coli isolate 14-11 after 18 hrs by agar dilution method. The class given is functional. Conditions: isolate 14-11, 18 h. In a few lines:
as §1

Series [3] concerns Klebsiella pneumoniae. In words: Antibacterial activity against extended-spectrum beta-lactamase producing Klebsiella pneumoniae 700603 after 18 hrs by agar dilution method. The class given is functional. The following applies: Klebsiella pneumoniae, 700603, 18 h. The method, boiled down: as §1
The subject of series [4] is Klebsiella pneumoniae. Description: Antibacterial activity against NDM-1 producing Klebsiella pneumoniae ATCC BAA-2146 after 18 hrs by agar dilution method. Conditions: ATCC BAA-2146, 18 h. In kind it is functional. In a few lines:
as §1

Another series has as its system Pseudomonas aeruginosa. In words: Antibacterial activity against Pseudomonas aeruginosa ATCC 27853 after 18 hrs by agar dilution method. The class given is functional. Conditions: ATCC 27853, 18 h. In a few lines:
as §1

A further series relates to Acinetobacter baumannii. In words: Antibacterial activity against Acinetobacter baumannii ATCC 19606 after 18 hrs by agar dilution method. The class given is functional. The following applies: ATCC 19606 = CIP 70.34 = JCM 6841, 18 h. In a few lines:
as §1

Series [5] is described as follows: (§2) Cytotoxicity against African green monkey Vero cells after 72 hrs by MTT assay. In kind it is cell-based. The following applies: chlorocebus sabaeus, Vero cells. The method, boiled down: (§3)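 Vero cells seeded at 2x10^3 cells/well, incubated 24 h at 37 °C, 5% CO2, then exposed to compound 72 h; MTT added for 2 h, medium removed, formazan dissolved in DMSO, absorbance read at 570 nm. Viability relative to untreated cells (100%); CC50 as mean ± SD of three independent experiments, each in triplicate.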

Series [6] in a line: Acute toxicity in iv dosed ICR mouse assessed as survival measured daily for 7 days. The class given is organism-based. Conditions: in vivo. The method, boiled down:
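ICR mice, 18 to 22 g, 4 weeks old, 10 per group (5 male, 5 female). Four to five intravenous dose groups per compound. Survival recorded daily for 7 days. LD50 (dose per kg body weight lethal to 50%) calculated by the Bliss method. LD50 values compared by one-way ANOVA.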

Series [7] has as its system Mus musculus. In words: Nephrotoxicity in ICR mouse assessed as tubular dilation at 2.5 mg/kg, iv bid for 7 days measured after 2 hrs post last dose by hematoxylin and eosin staining based assay. The following applies: in vivo. In kind it is toxicity, organism-based. The method, boiled down:
(§4)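 ICR mice, 18-22 g, 4 weeks old, n=8 per group (4 male, 4 female); component in saline (0.25 mg/mL, kept at 4 °C) given iv at 2.5 mg/kg twice daily, 8 h apart, for 7 days. Kidneys taken 2 h after last dose, formalin-fixed, paraffin-embedded, sectioned, H&E stained and examined by light microscopy; saline controls included.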

Series [8] has as its system Mus musculus. In words: Nephrotoxicity in ICR mouse assessed as induction of prominent nuclei at 2.5 mg/kg, iv bid for 7 days measured after 2 hrs post last dose by hematoxylin and eosin staining based assay. The class given is toxicity, organism-based. Conditions: in vivo. The method, boiled down: as §4
Series [9] has as its system Mus musculus. Description: Nephrotoxicity in ICR mouse assessed as pale tubular casts at 2.5 mg/kg, iv bid for 7 days measured after 2 hrs post last dose by hematoxylin and eosin staining based assay. In kind it is toxicity, organism-based. Conditions: in vivo. In a few lines:
as §4

A further series concerns Vero. Described as §2. The class given is cell-based. Conditions: chlorocebus sabaeus, vero, 72 h. The method, boiled down: as §3

As for `CC[C@H](C)CCCCC(=O)N[C@@H](CCN)C(=O)N[C@H](C(=O)N[C@@H](CCN)C(=O)N[C@H]1CCNC(=O)[C@H]([C@@H](C)O)NC(=O)[C@H](CCN)NC(=O)[C@H](CCN)NC(=O)[C@H]([C@@H](C)O)NC(=O)[C@@H](CC(C)C)NC(=O)[C@H](CCN)NC1=O)[C@@H](C)O` (X1-[Dab]T[Dab][Dab][Dab][dL]T[Dab][Dab]T; lactam 4-C), the minimal inhibitory concentration (MIC) was 0.25 mg/L (≈ 0.216 µM) with Escherichia coli [1]; no more than 0.03 mg/L with Escherichia coli [2]; 0.25 mg/L (≈ 0.216 µM) with Klebsiella pneumoniae [3]; 0.5 mg/L (≈ 0.432 µM) in the series with Klebsiella pneumoniae [4]; 1 mg/L (≈ 0.864 µM) against Pseudomonas aeruginosa; 0.5 mg/L (≈ 0.432 µM) against Acinetobacter baumannii. The compound also returned a 50% cytotoxic concentration (CC50) at 72 h in series [5] of 96 mg/L (≈ 82.9 µM). The 50% lethal dose (LD50) at 168 h in series [6] is 11.4 mg/kg.

Consider `CC(C)CCCCC(=O)N[C@@H](CCN)C(=O)N[C@H](C(=O)N[C@@H](CCN)C(=O)N[C@H]1CCNC(=O)[C@H]([C@@H](C)O)NC(=O)[C@H](CCN)NC(=O)[C@H](CCN)NC(=O)[C@H](CC(C)C)NC(=O)[C@@H](CC(C)C)NC(=O)[C@H](CCN)NC1=O)[C@@H](C)O` [COLISTIN B] ({Heptanoyl(6-Me)}-[Dab]T[Dab][Dab][Dab][dL]L[Dab][Dab]T; lactam 4-C), for which the MIC against Escherichia coli [1] is 0.5 mg/L (≈ 0.433 µM); in the series with Escherichia coli [2], 0.5 mg/L (≈ 0.433 µM); against Klebsiella pneumoniae [3] it was 1 mg/L (≈ 0.865 µM); in the series on Klebsiella pneumoniae [4], 1 mg/L (≈ 0.865 µM); against Pseudomonas aeruginosa, 2 mg/L (≈ 1.73 µM); against Acinetobacter baumannii, 0.5 mg/L (≈ 0.433 µM). Besides, in series [5], the midpoint of cytotoxicity, the CC50 at 72 h, lay at 244 mg/L (≈ 211 µM). The LD50 at 168 h in [6] was 11.3 mg/kg. Besides, the Activity entry in the series on Mus musculus [7], with Mus musculus [8] and with Mus musculus [9] was “Non-Toxic” each time.

For the compound `CC(C)CCCCC(=O)N[C@@H](CCN)C(=O)N[C@H](C(=O)N[C@H](CO)C(=O)N[C@H]1CCNC(=O)[C@H]([C@@H](C)O)NC(=O)[C@H](CCN)NC(=O)[C@H](CCN)NC(=O)[C@H]([C@@H](C)O)NC(=O)[C@@H](CC(C)C)NC(=O)[C@H](CCN)NC1=O)[C@@H](C)O` ({Heptanoyl(6-Me)}-[Dab]T[dS][Dab][Dab][dL]T[Dab][Dab]T; lactam 4-C), the MIC was found to be 0.25 mg/L (≈ 0.221 µM) against Escherichia coli [1]; 0.12 mg/L (≈ 0.106 µM) in the series on Escherichia coli [2]; 0.5 mg/L (≈ 0.442 µM) with Klebsiella pneumoniae [3]; 0.5 mg/L (≈ 0.442 µM) against Klebsiella pneumoniae [4]; 4 mg/L (≈ 3.54 µM) in the series on Pseudomonas aeruginosa; 0.12 mg/L (≈ 0.106 µM) in the series with Acinetobacter baumannii. In addition, half-maximal cytotoxicity in [5] (CC50 at 72 h) was put at 318 mg/L (≈ 281 µM). For the same compound, in series [6], the LD50 at 168 h was 20.5 mg/kg. For the same compound, the Activity result with Mus musculus [7], with Mus musculus [8] and in the series on Mus musculus [9] was “Toxic” in each case.

For the compound `CC[C@H](C)[C@@H]1NC(=O)[C@@H](CC(C)C)NC(=O)[C@H](CCN)NC(=O)[C@@H](NC(=O)[C@H](CCN)NC(=O)[C@@H](NC(=O)[C@H](CCN)NC(=O)CCCCC(C)C)[C@@H](C)O)CCNC(=O)[C@H]([C@@H](C)O)NC(=O)[C@H](CCN)NC(=O)[C@H](CCN)NC1=O`, the minimum inhibitory concentration (MIC) came out at 1 mg/L (≈ 0.865 µM) against Escherichia coli [1]; 0.5 mg/L (≈ 0.433 µM) with Escherichia coli [2]; 0.5 mg/L (≈ 0.433 µM) in the series with Klebsiella pneumoniae [3]; 1 mg/L (≈ 0.865 µM) in the series with Klebsiella pneumoniae [4]; 2 mg/L (≈ 1.73 µM) in the series with Pseudomonas aeruginosa; 1 mg/L (≈ 0.865 µM) against Acinetobacter baumannii. In addition, in [5], it took 199 mg/L (≈ 172 µM) to reach half-maximal cytotoxicity (CC50 at 72 h). For the same compound, the 50% lethal dose (LD50) at 168 h in series [6] was 12.9 mg/kg.

For the compound COLISTIN, in the series with Vero, the cytotoxic concentration (CC50) worked out at 95 mg/L.
